Measured values as given in publication PMC5615155 (Toxicology Reports, 2017).
Several values for one entry are separate records, joined by “and”; a condition that tells them apart may be missing. Identical values can stand only once. Entries after “also recorded” stand apart in the source; their conditions may differ.

Tests used:
E. coli strain WP2 uvrA = assay: bacterial reverse mutation test; format: cell-based; conditions: 100–5000 μg/plate, plate incorporation, ±S9
Outline: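 GLP plate-incorporation Ames test per OECD 471 with S. typhimurium TA98, TA100, TA1535, TA1537 and E. coli WP2 uvrA, ± Aroclor 1254-induced male rat liver S9. An initial toxicity-mutation phase (1.5–5000 μg/plate) set the range for the confirmatory assay at 100, 333, 1000, 3333 and 5000 μg/plate. Negative and positive controls were included. Toxicity and precipitate were noted.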

[1] = cited from earlier work
CYP3A4 = CYP3A4 (Homo sapiens, UniProt P08684); assay: CYP inhibition, spectrofluorimetric; format: biochemical; conditions: recombinant human CYP3A4 expressed in insect Sf9 cells
CYP3A4, sequence (P08684 whole entry, canonical isoform): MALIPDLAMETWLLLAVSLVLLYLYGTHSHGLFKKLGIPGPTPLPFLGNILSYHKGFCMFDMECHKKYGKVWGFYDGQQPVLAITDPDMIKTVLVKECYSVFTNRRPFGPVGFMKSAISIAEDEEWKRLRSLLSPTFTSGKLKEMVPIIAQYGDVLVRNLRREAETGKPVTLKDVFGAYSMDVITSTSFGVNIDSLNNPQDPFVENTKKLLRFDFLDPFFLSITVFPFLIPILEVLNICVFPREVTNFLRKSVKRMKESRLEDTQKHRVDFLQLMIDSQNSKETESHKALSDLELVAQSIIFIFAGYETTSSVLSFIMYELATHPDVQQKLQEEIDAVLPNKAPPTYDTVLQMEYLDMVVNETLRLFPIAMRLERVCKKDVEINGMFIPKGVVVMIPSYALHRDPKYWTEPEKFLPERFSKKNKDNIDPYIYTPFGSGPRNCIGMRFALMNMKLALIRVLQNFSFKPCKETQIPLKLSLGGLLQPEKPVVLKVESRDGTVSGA
Outline: (§1)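 Inhibition was assayed with recombinant human CYP isoforms expressed in insect Sf9 cells. Turnover of spectrofluorimetric substrates was read by fluorescence. Test compound was tested at a single concentration of 10 μM.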

solubility / dissolution = format: physicochemical; conditions: S8069 at 10 mg/mL; S2218 at all dose levels
[2] = excretion in feces and urine; format: in vivo, Sprague-Dawley rats
CYP2C19 = CYP2C19 (Homo sapiens, UniProt P33261); assay: CYP inhibition, spectrofluorimetric; format: biochemical; conditions: recombinant human CYP2C19 expressed in insect Sf9 cells
CYP2C19, sequence (P33261 whole entry): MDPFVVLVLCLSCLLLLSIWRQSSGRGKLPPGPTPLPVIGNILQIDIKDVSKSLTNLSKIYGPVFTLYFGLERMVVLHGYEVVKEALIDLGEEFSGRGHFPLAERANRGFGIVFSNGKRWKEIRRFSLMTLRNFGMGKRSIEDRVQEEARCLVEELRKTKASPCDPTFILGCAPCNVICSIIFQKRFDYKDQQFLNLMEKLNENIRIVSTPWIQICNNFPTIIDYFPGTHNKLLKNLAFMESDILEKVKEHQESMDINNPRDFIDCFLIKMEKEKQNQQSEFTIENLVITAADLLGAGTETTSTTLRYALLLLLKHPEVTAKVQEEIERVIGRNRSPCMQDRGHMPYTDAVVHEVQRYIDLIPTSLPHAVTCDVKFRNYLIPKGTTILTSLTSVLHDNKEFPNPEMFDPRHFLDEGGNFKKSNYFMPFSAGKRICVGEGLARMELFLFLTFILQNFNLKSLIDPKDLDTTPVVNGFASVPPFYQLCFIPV
Outline: as §1

[3] = in vitro microsomal metabolism; format: in vitro ADME, human; conditions: 10 μM, 0.5 mg/mL, +NADPH, 120 min
[4] = 28-day dose-range finding dietary toxicity study; format: in vivo, CD [Crl:CD(SD)] rats
Outline: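 This 28-day dose-range-finding study used CD [Crl:CD(SD)] rats, 8/sex/group. Rats received test compound continuously in the diet at nominal 10, 30 or 100 mg/kg bw/day; controls got untreated diet. Dietary concentration (ppm) was adjusted weekly from body weight and food consumption to keep mg/kg bw/day doses constant. NOAEL was set from the 28-day findings.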

[5] = single-dose pharmacokinetics and oral bioavailability; format: in vivo, Sprague-Dawley rats; conditions: for clearance: CL, S2218 iv 1 mg/kg bw
CYP2D6 = CYP2D6 (Homo sapiens, UniProt P10635); assay: CYP inhibition, spectrofluorimetric; format: biochemical; conditions: recombinant human CYP2D6 expressed in insect Sf9 cells
CYP2D6, sequence (P10635 whole entry): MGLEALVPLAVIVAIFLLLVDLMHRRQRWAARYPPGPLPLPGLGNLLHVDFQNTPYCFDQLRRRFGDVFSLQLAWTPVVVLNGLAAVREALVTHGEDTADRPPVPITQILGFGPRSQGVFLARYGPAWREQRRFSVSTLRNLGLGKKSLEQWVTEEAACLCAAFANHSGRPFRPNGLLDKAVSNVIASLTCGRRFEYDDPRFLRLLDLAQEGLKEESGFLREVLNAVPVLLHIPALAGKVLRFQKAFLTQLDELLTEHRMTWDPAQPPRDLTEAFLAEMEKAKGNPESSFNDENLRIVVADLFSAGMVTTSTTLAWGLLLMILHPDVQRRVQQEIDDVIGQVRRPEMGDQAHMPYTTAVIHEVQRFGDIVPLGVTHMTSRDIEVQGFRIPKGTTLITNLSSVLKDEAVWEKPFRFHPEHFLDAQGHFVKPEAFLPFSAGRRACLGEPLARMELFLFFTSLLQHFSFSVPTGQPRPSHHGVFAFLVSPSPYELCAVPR
Outline: as §1

hERG = hERG (Homo sapiens, UniProt Q12809); assay: hERG electrophysiology; format: cell-based
hERG, sequence (Q12809 whole entry): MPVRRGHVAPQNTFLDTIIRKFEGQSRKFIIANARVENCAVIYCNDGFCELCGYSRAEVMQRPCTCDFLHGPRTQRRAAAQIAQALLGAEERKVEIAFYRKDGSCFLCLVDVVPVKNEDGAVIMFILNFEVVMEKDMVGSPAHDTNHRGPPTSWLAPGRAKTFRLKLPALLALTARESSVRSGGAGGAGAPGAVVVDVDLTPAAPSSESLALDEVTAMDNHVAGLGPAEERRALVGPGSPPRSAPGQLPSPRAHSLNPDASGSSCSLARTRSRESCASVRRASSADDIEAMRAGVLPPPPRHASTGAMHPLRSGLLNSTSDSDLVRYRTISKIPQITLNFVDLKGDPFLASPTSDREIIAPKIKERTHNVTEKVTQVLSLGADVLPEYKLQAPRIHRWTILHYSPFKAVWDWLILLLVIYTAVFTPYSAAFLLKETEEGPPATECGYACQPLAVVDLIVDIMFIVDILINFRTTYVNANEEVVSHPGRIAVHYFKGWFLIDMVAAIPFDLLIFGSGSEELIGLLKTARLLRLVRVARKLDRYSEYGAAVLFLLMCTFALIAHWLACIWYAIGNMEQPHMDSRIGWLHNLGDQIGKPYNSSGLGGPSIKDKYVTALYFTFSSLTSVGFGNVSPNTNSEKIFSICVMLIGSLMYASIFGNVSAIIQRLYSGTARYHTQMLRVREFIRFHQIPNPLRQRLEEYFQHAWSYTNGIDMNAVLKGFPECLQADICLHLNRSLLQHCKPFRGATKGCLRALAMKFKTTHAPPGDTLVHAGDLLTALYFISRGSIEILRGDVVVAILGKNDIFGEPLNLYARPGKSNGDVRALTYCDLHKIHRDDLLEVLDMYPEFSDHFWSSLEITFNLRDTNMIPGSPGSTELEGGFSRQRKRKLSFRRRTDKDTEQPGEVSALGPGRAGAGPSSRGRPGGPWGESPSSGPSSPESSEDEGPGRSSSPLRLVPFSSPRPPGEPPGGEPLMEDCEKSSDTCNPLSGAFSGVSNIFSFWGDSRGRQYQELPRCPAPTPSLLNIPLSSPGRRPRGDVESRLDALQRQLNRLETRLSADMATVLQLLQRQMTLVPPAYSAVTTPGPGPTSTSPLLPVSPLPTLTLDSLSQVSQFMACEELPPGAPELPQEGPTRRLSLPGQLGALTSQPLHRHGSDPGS

[6] = toxicokinetics in 13-week dietary study; format: in vivo, Sprague-Dawley rats
[7] = cited from earlier work; remark: listed apart in the source
[8] = female, Sprague-Dawley, rat, plasma, iv, 1 mg/kg
[9] = female, Sprague-Dawley, rat, plasma, po, 10 mg/kg
[10] = female, Sprague-Dawley, rat, plasma, po, 30 mg/kg
[11] = female, Sprague-Dawley, rat, plasma, po, 100 mg/kg
[12] = male, Sprague-Dawley, rat, plasma, iv, 1 mg/kg
[13] = male, Sprague-Dawley, rat, plasma, po, 10 mg/kg
[14] = male, Sprague-Dawley, rat, plasma, po, 30 mg/kg
[15] = male, Sprague-Dawley, rat, plasma, po, 100 mg/kg

For `Cc1cc(C(=O)NC(C)(C)COc2cccc3c2C(N)=NS(=O)(=O)N3)cc(C)n1` [S2218, N-(1-((4-amino-2,2-dioxido-1H-benzo[c][1,2,6]thiadiazin-5-yl)oxy)-2-methylpropan-2-yl)-2,6-dimethylisonicotinamide], the “Reverse mutation (in vitro), result” value (E. coli strain WP2 uvrA) is listed as “not mutagenic; also recorded: Negative”, the “photostability to UV light vs S6973 and S617” value [1] is listed as “significantly improved photostability” and the inhibition at 10 μM (CYP3A4) is listed as ≤ 7%. The “state in 1% methylcellulose dosing formulation” value (solubility / dissolution) was “formed a suspension”, the “% Recovery of S2218” value ([2]; feces + urine, female, 0–72 h) was 90.0% and 90.0 ± 7.5% and the “% Recovery of S2218” value ([2]; feces + urine, male, 0–72 h) was 82.1% and 82.1 ± 15.4%. For the same molecule, the “% Recovery of S2218” value ([2]; feces + urine, overall (M+F), 0–72 h) was 86.07%, the “% Recovery of S2218” value ([2]; feces, female, 0–24 h) was 82.19% and 82.19 ± 10.89% and the “% Recovery of S2218” value ([2]; feces, female, 0–72 h) was 89.79% and 89.79 ± 7.63%. The “% Recovery of S2218” value ([2]; feces, female, 24–48 h) was 7.504 ± 6.517%, the “% Recovery of S2218” value ([2]; feces, female, 48–72 h) was 0.152 ± 0.062% and the “% Recovery of S2218” value ([2]; feces, male, 0–24 h, S8069 10 mg/kg bw oral) was 76.68% and 76.68 ± 13.82%. For the same molecule, the “% Recovery of S2218” value ([2]; feces, male, 0–72 h) was 82.08% and 82.08 ± 15.35%, the “% Recovery of S2218” value ([2]; feces, male, 24–48 h) was 5.247 ± 4.432% and the “% Recovery of S2218” value ([2]; feces, male, 48–72 h) was 0.298 ± 0.225%. The “% Recovery of S2218” value ([2]; urine, female, 0–24 h) was 0.202 ± 0.216%, the “% Recovery of S2218” value ([2]; urine, female, 0–72 h) was 0.230% and 0.230 ± 0.252% and the “% Recovery of S2218” value ([2]; urine, female, 24–48 h) was 0.020 ± 0.027%. The “% Recovery of S2218” value ([2]; urine, female, 48–72 h) was 0.008 ± 0.010%, the “% Recovery of S2218” value ([2]; urine, male, 0–24 h) was 0.036 ± 0.025% and the “% Recovery of S2218” value ([2]; urine, male, 0–72 h) was 0.044% and 0.044 ± 0.022%. The “% Recovery of S2218” value ([2]; urine, male, 24–48 h) was 0.007 ± 0.004%, the “% Recovery of S2218” value ([2]; urine, male, 48–72 h) was 0.001 ± 0.001% and the “% Recovery of S2218” value ([2]; urine, overall (M+F), 0–72 h) was 0.137%. For the same molecule, the inhibition at 10 μM (CYP2C19) was ≤ 7%, the “% MS (EIC) peak area of parent relative to time 0” value [3] was 98.4 ± 0.4% and the Findings ([4]; 10, 30, 100 mg/kg bw/day food ad-mix) was “Slight increase in food consumption and mean body weight in males at 10 and 30 mg/kg bw/day”. The NOAEL at 28 days ([4]; both, CD [Crl:CD(SD)], rat, in vivo, oral) was 100 mg/kg/day, the “female/male ratio of mean AUClast” value ([5]; IV 1 mg/kg) was 0.88 and the “female/male ratio of mean Cmax” value ([5]; IV 1 mg/kg) was 1.06. The t1/2 ([5]; S2218 oral gavage 10 mg/kg bw, M, 10 mg/kg) was 45.8 ± 4.38 min, the bioavailability ([5]; both, Sprague-Dawley, rat, plasma, po, %F, both test articles, male and female rats, all doses) was 0.14 to 0.77% and the AUC(0-t) [5, 8] was 440 ± 57.1 ng·h/mL. For the same molecule, the Cmax [5, 8] was 3150 ± 399 ng/mL, the Tmax [5, 8] was 1.98 min and the Vd [5, 8] was 0.575 L/kg. The clearance ([5]; female, Sprague-Dawley, rat, plasma, iv, 1 mg/kg, F) was 38.3 mL/min/kg, the half-life ([5]; female, Sprague-Dawley, rat, plasma, iv, 1 mg/kg, t1/2, S2218 iv 1 mg/kg bw, F) was 10.4 ± 0.24 min and the AUC(0-t) [5, 9] was 19.1 ± 10.5 ng·h/mL. It also gave a Cmax [5, 9] of 22.1 ± 8.55 ng/mL, a Tmax [5, 9] of 18.8 ± 7.5 min and an AUC(0-t) [5, 10] of 37.7 ± 14 ng·h/mL. For the same molecule, the Cmax [5, 10] was 36.8 ± 14.8 ng/mL, the Tmax [5, 10] was 18.8 ± 7.5 min and the AUC(0-t) [5, 11] was 65.9 ± 34.6 ng·h/mL. It also gave a Cmax [5, 11] of 38.7 ± 20.4 ng/mL, a Tmax [5, 11] of 15 min and a half-life ([5]; female, Sprague-Dawley, rat, plasma, po, mean t1/2 of S2218 in plasma, oral dose of S2218 or S8069, female rats) of 45 to 75 min. The “CL as % of hepatic blood flow” value ([5]; iv, F) was 69.6%, the “Vss as % of total body water volume” value ([5]; iv, F) was 86.1% and the “CL as % of hepatic blood flow” value ([5]; iv, M) was 60.9%. For the same molecule, the “Vss as % of total body water volume” value ([5]; iv, M) was 80.2%, the AUC(0-t) [5, 12] was 500 ± 47.9 ng·h/mL and the Cmax [5, 12] was 2980 ± 291 ng/mL. For the same molecule, the Tmax [5, 12] was 1.98 min, the Vd [5, 12] was 0.536 L/kg and the clearance ([5]; male, Sprague-Dawley, rat, plasma, iv, 1 mg/kg, M) was 33.5 mL/min/kg. It also gave a half-life ([5]; male, Sprague-Dawley, rat, plasma, iv, 1 mg/kg, t1/2, S2218 iv 1 mg/kg bw, M) of 11.1 ± 1.56 min, an AUC(0-t) [5, 13] of 18.1 ± 4.84 ng·h/mL and a Cmax [5, 13] of 16.8 ± 6.03 ng/mL. For the same molecule, the Tmax [5, 13] was 18.8 ± 7.5 min, the AUC(0-t) [5, 14] was 33.2 ± 20.7 ng·h/mL and the Cmax [5, 14] was 31.2 ± 14.6 ng/mL. For the same molecule, the Tmax [5, 14] was 22.5 ± 8.64 min, the AUC(0-t) [5, 15] was 96.6 ± 31.4 ng·h/mL and the Cmax [5, 15] was 76.3 ± 28.8 ng/mL. For the same molecule, the Tmax [5, 15] was 20 ± 8.64 min, the half-life ([5]; male, Sprague-Dawley, rat, plasma, po, mean t1/2 of S2218 in plasma, oral dose of S2218 or S8069, male rats) was 40.2 to 51.6 min and the inhibition at 10 μM (CYP2D6) was ≤ 7%. The inhibition at 10 μM (hERG) was < 10%, the “ACUM Ratio (dose-normalized AUC0-24h Day 91/Day 7)” value ([6]; 30 mg/kg bw, M + F) was 1.88 and the “ACUM Ratio (dose-normalized AUC0-24h Day 91/Day 7)” value ([6]; 70 mg/kg bw, M + F) was 0.954. The “ACUM Ratio (dose-normalized AUC0-24h Day 91/Day 7)” value ([6]; 140 mg/kg bw, F) was 0.768, the “ACUM Ratio (dose-normalized AUC0-24h Day 91/Day 7)” value ([6]; 140 mg/kg bw, M) was 4.55 and the “ACUM Ratio (dose-normalized AUC0-24h Day 91/Day 7)” value ([6]; 140 mg/kg bw, M + F) was 2.30. The “water solubility at low pH vs S6973 and S617” value [7] was “improved water solubility at low pH”.
